Reference: ChEMBL document CHEMBL1156816, “Antiangiogenic effect of dual/selective alpha(5)beta(1)/alpha(v)beta(3) integrin antagonists designed on partially modified retro-inverso cyclotetrapeptide mimetics” (J Med Chem, 2010)
The source made the active and inactive calls. The calls are words filed in the database; no cut-off is given here. Non-standard residues stand in square brackets, D forms with d. Residues, ends and D or L forms follow the SMILES beside them.

Columns and labels:
HUVEC [1] = test: Antiangiogenic activity in HUVEC on Matrigel assessed as reduction of bFGF-induced tube branches measured per square mm at 10 uM after 16 hrs by microscopic analysis; assay type: functional
In short: (§1)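 HUVEC (passages 2-7, cultured in EGM) seeded at 5000 cells/well on Matrigel-precoated wells with test compound, with or without bFGF 30 ng/mL. Vehicle up to 1% DMSO in medium. Incubated 16 h at 37 °C. Capillary-like tubes examined by microscopy with camera and counted as tubes per square millimeter. Quadruplicate, repeated three times; mean ± SEM; Newman-Keuls test after ANOVA.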

HUVEC [2] = test: Cytotoxicity against HUVEC assessed as change in cell morphology at 1 uM after 16 hrs by flow cytometry using Annexin V/propidium staining; assay type: cell-based; conditions: human
In short: (§2)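 HUVEC exposed 16 h to 1 or 10 μM cyclopeptide; morphology examined. For flow cytometry, cells were detached and fixed 15 min in 1% paraformaldehyde, then PBS-washed. They were resuspended in 10 mM Hepes/NaOH pH 7.4, 140 mM NaCl, 5 mM CaCl₂ with Annexin-V-Fluos and propidium iodide, kept 15 min at room temperature in the dark, then analyzed for intact, apoptotic and necrotic cells.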

HUVEC [3] = test: Cytotoxicity against HUVEC assessed as change in cell morphology at 10 uM after 16 hrs by flow cytometry using Annexin V/propidium staining; assay type: cell-based; conditions: human; in short: as §2
HUVEC [4] = test: Cytotoxicity against HUVEC assessed as increase in level of necrotic cells at 1 uM after 16 hrs by flow cytometry using Annexin V/propidium staining; assay type: cell-based; conditions: human; in short: as §2
HUVEC [5] = test: Cytotoxicity against HUVEC assessed as increase in level of necrotic cells at 10 uM after 16 hrs by flow cytometry using Annexin V/propidium staining; assay type: cell-based; conditions: human; in short: as §2
Integrin alpha-V/beta-3 [6] = biological target: T1, Integrin alpha-V/beta-3 (Homo sapiens, UniProt P05106+P06756); test: Inhibition of alphavbeta3 integrin-mediated cell adhesion in human SK-MEL-24 cells on fibronectin coated plate after 30 mins; assay type: cell-based
Integrin alpha-V/beta-3 [7] = biological target: T1, Integrin alpha-V/beta-3; test: Inhibition of alphavbeta3 integrin-mediated cell adhesion in HUVEC on vitronectin coated plate after 30 mins
Integrin alpha-5/beta-1 = Integrin alpha-5/beta-1 (Homo sapiens, UniProt P05556+P08648); test: Inhibition of alpha5beta1 integrin-mediated cell adhesion in human K562 cells on fibronectin coated plate after 30 mins; assay type: cell-based
In short: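 Wells coated overnight at 4 °C with fibronectin or vitronectin (10 μg/mL). Cells were preincubated 30 min at room temperature with compound (≤1% DMSO), then plated at 50000/well and left 1 h at room temperature. After PBS wash, adherent cells were quantified by hexosaminidase substrate read at 405 nm against a calibration curve. Quadruplicate, ≥3 repeats; IC50 calculated.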

HUVEC [8] = test: Antiangiogenic activity in HUVEC on Matrigel assessed as inhibition of bFGF-induced tube formation at 1 uM after 16 hrs; assay type: functional, cell-based; conditions: Homo sapiens; in short: as §1
HUVEC [9] = test: Inhibition of bFGF-induced angiogenesis in HUVEC on Matrigel assessed as endothelial morphogenesis at 1 uM after 16 hrs by microscopic analysis; assay type: functional, cell-based; conditions: Homo sapiens; in short: as §1
HUVEC [10] = test: Inhibition of bFGF-induced angiogenesis in HUVEC on Matrigel assessed as number of tube branches at 100 to 500 nM after 16 hrs by microscopic analysis; assay type: functional, cell-based; conditions: Homo sapiens; in short: as §1
HUVEC [11] = test: Inhibition of bFGF-induced angiogenesis in HUVEC cells on Matrigel assessed as number of tube branches at 10 nM after 16 hrs by microscopic analysis; assay type: functional, cell-based; conditions: Homo sapiens; in short: as §1
[12] = in the assay text read “at 1 uM” for “at 10 uM”

T1 sequence (P05106 27-788 limits assumed): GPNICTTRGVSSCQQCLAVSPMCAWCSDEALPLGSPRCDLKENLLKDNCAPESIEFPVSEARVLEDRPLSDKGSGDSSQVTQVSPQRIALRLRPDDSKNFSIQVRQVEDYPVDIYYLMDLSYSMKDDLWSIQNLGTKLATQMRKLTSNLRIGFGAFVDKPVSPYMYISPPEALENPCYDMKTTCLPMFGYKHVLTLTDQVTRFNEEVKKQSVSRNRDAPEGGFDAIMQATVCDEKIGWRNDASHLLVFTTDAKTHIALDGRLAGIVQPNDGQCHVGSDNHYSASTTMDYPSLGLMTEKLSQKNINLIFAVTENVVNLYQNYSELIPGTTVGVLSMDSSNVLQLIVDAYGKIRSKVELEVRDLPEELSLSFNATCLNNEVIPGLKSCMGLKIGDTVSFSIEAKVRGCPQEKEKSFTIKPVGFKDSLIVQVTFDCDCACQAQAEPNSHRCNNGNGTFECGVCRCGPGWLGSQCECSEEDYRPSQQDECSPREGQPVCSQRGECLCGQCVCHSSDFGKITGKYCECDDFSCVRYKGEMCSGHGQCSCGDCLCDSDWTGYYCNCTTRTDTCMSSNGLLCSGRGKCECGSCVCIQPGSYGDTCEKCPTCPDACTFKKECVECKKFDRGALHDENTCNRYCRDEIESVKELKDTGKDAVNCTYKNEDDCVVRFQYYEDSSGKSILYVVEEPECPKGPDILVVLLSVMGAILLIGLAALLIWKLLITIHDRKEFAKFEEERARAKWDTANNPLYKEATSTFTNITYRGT
T1 sequence (P06756 31-889 limits assumed): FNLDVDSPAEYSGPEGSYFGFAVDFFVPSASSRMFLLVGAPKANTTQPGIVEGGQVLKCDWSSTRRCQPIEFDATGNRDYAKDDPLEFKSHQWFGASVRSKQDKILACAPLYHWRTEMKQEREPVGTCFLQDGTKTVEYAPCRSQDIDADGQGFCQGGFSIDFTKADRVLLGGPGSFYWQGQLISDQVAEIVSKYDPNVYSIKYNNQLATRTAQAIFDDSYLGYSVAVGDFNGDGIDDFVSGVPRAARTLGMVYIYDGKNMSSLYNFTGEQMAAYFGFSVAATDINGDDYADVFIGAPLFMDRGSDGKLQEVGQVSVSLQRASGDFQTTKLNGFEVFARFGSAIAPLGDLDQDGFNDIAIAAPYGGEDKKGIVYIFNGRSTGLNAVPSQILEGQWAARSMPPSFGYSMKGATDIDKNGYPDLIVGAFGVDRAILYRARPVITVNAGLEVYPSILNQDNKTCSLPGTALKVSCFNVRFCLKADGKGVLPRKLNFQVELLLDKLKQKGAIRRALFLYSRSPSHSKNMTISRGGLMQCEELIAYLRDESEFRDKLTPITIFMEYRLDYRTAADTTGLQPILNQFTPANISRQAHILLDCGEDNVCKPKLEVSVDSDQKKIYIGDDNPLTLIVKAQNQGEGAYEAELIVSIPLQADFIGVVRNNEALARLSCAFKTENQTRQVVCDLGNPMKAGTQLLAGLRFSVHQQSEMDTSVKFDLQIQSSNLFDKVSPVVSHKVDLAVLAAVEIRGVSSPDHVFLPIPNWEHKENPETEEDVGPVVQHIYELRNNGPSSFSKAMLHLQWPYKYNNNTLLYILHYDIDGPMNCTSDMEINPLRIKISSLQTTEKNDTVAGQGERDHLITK
T1 sequence (P06756 891-1048 limits assumed): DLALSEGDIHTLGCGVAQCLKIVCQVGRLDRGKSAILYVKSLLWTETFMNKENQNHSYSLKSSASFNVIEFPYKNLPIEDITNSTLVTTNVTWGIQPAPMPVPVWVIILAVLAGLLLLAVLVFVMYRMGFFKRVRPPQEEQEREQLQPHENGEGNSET
Integrin alpha-5/beta-1, sequence (P05556 21-798 limits assumed): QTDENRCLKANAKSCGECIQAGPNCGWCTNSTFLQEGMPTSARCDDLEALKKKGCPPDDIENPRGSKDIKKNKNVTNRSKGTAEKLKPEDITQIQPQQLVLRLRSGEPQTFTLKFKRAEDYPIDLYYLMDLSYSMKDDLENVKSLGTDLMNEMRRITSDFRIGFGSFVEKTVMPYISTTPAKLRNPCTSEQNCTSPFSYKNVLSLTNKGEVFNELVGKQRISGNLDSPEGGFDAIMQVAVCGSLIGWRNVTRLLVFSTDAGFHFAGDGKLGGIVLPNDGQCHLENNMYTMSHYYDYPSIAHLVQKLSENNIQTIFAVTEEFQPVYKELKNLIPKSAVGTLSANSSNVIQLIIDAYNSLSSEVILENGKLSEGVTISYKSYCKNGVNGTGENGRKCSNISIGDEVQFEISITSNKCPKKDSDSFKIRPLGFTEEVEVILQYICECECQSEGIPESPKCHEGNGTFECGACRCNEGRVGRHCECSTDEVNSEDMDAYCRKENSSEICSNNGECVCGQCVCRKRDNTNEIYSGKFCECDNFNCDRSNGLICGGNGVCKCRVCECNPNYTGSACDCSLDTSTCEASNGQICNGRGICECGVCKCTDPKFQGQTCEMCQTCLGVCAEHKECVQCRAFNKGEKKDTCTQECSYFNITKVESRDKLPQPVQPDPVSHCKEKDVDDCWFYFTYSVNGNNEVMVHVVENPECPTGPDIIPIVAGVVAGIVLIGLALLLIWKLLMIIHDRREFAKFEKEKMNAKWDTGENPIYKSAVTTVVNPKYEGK
Integrin alpha-5/beta-1, sequence (P08648 42-894 limits assumed): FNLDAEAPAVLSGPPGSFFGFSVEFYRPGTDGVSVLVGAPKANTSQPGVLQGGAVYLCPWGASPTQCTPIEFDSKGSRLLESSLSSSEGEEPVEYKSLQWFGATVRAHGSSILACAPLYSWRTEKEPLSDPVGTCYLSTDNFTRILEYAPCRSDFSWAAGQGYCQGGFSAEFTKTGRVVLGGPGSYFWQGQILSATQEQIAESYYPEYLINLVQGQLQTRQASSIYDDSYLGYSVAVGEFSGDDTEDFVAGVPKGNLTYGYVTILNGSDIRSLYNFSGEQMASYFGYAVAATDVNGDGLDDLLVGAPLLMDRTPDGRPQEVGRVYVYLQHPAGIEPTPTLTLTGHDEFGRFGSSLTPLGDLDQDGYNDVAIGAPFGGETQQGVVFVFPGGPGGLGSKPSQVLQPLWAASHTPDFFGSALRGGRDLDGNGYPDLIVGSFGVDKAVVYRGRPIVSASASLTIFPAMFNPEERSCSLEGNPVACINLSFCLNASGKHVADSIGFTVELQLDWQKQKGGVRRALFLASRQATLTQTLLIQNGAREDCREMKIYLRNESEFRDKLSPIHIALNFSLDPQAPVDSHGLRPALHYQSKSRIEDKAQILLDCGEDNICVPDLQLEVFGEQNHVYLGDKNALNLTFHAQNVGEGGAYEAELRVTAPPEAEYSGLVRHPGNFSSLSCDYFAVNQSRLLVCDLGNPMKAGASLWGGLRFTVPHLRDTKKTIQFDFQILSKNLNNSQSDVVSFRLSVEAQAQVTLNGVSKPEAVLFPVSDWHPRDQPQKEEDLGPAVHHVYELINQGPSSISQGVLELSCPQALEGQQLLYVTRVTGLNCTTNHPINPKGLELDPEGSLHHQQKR
Integrin alpha-5/beta-1, sequence (P08648 895-1049 limits assumed): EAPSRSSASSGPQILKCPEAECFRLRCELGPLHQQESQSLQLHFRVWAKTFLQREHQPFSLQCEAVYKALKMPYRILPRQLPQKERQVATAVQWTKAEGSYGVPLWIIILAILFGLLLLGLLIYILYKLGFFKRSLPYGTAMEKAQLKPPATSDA

Row | IC50 (Integrin alpha-V/beta-3 [6]) [µM] | IC50 (Integrin alpha-V/beta-3 [7]) [µM] | IC50 (Integrin alpha-5/beta-1) [µM] | Structure (SMILES) | Activity (HUVEC [1]; Homo sapiens) | Activity (HUVEC [2]) | Activity (HUVEC [3]) | Activity (HUVEC [4]) | Activity (HUVEC [5]) | Activity (HUVEC [8]) | Activity (HUVEC [1]; [12]) | Activity (HUVEC [9]) | Activity (HUVEC [10]) | Activity (HUVEC [11])
1 |  |  |  | N=C(N)NCCC[C@H]1NC(=O)CC(=O)N[C@H](CC(=O)O)C(=O)N[C@H](Cc2ccccc2)CNC1=O | inactive |  |  |  |  |  |  |  |  | 
2 | 0.18 | 0.24 | 0.024 | NC(N)=NCCC[C@@H]1NC(=O)CC(=O)N[C@@H](CC(=O)O)C(=O)N[C@H](Cc2ccccc2)CNC1=O |  | Non-toxic | Non-toxic | Non-toxic | Non-toxic |  |  |  |  | 
3 |  |  | 34.7 | CC(C)[C@@H]1NC(=O)[C@@H](Cc2ccccc2)NC(=O)[C@H](CC(=O)O)NC(=O)CNC(=O)[C@H](CCCN=C(N)N)NC1=O [CYCLORGDFV] |  |  |  |  |  |  |  |  |  | 
4 | > 100 | > 100 | > 100 | NC(N)=NCCC[C@H]1NC(=O)CC(=O)N[C@@H](CC(=O)O)C(=O)N[C@H](Cc2ccccc2)CNC1=O |  | Non-toxic | Non-toxic | Non-toxic | Non-toxic |  |  |  |  | 
5 | > 100 | > 100 | > 100 | NC(N)=NCCC[C@H]1NC(=O)CC(=O)N[C@H](CC(=O)O)C(=O)N[C@@H](Cc2ccccc2)CNC1=O |  | Non-toxic | Non-toxic | Non-toxic | Non-toxic |  |  |  |  | 
6 | 11 | 25.2 | 0.52 | N=C(N)NCCC[C@@H]1NC(=O)CC(=O)N[C@@H](CC(=O)O)C(=O)N[C@@H](Cc2ccccc2)CNC1=O |  | Non-toxic | Non-toxic | Non-toxic | Non-toxic | Active | 6.8 | Active | inactive | inactive
7 |  |  |  | N=C(N)NCCC[C@H]1NC(=O)CC(=O)N[C@H](CC(=O)O)C(=O)N[C@@H](Cc2ccccc2)CNC1=O | inactive |  |  |  |  |  |  |  |  | 
8 |  |  |  | N=C(N)NCCC[C@H]1NC(=O)CC(=O)N[C@@H](CC(=O)O)C(=O)N[C@H](Cc2ccccc2)CNC1=O | inactive |  |  |  |  |  |  |  |  | 
9 | > 100 | > 100 | > 100 | N=C(N)NCCC[C@@H]1NC(=O)CC(=O)N[C@H](CC(=O)O)C(=O)N[C@@H](Cc2ccccc2)CNC1=O | inactive | Non-toxic | Non-toxic | Non-toxic | Non-toxic |  |  |  |  | 
10 | > 100 | > 100 | > 100 | CC(C)[C@@H]1NC(=O)[C@@H](Cc2ccccc2)NC(=O)[C@H](CC(=O)O)NC(=O)[C@H](C)NC(=O)[C@H](CCCN=C(N)N)NC1=O (cyclo(AD[dF]VR)) |  |  |  |  |  |  |  |  |  | 
11 | > 100 | > 100 | > 100 | NC(N)=NCCC[C@H]1NC(=O)CC(=O)N[C@H](CC(=O)O)C(=O)N[C@H](Cc2ccccc2)CNC1=O |  | Non-toxic | Non-toxic | Non-toxic | Non-toxic |  |  |  |  | 
12 | 2.1 | 0.92 | 1.3 | N=C(N)NCCC[C@@H]1NC(=O)CC(=O)N[C@H](CC(=O)O)C(=O)N[C@H](Cc2ccccc2)CNC1=O | inactive | Non-toxic | Non-toxic | Non-toxic | Non-toxic |  |  |  |  | 
13 |  |  |  | N=C(N)NCCC[C@@H]1NC(=O)CC(=O)N[C@@H](CC(=O)O)C(=O)N[C@H](Cc2ccccc2)CNC1=O |  |  |  |  |  | Active | 5.1 | Active | inactive | inactive
14 | 2.3 | 1.5 | 4.7 | N=C(N)NCCC[C@H]1NC(=O)CC(=O)N[C@@H](CC(=O)O)C(=O)N[C@@H](Cc2ccccc2)CNC1=O | inactive | Non-toxic | Non-toxic | Non-toxic | Non-toxic |  |  |  |  | 
